Measured values published in PMC3985958 (ACS Chemical Biology, 2014).

How the values were obtained:
[1] = tested on: caspase 3 and 7; test: CaspaseGlo 3/7 assay in MOLM-13 cells; assay type: cell-based, human; conditions: 20 μM, 24 h, relative to untreated control
[2] = tested on: p53; test: Western blot analysis in MOLM-13 cells; assay type: cell-based, human; conditions: 20 μM; 6, 12, 24 h
[3] = tested on: MOLM-13 cells; test: Apoptosis analysis Annexin-V/PI; conditions: for viable cells: separated enantiomers, after 72 h
[4] = tested on: MDM4; test: Western blot analysis in MOLM-13 cells; assay type: cell-based, human; conditions: 20 μM; 6, 12, 24 h
Procedure, shortened: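 MOLM-13 cells (wt p53) grown in RPMI 1640 with 10% heat-inactivated FBS, harvested in log phase. Treated with 20 µM test compound or left untreated, then lysed at 6, 12 and 24 h (1 × 10^6 cells). Equal protein run on 12% SDS-PAGE and electroblotted to PVDF. Loading checked by Ponceau S and β-actin. HRP secondaries with chemiluminescent detection.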

[5] = tested on: primary AML blasts; test: Apoptosis; assay type: cell-based, human; conditions: 20 μM, 72 h
[6] = tested on: PBMCs; test: Viability of freshly isolated PBMCs; assay type: cell-based, human; conditions: 72 h, data not shown
[7] = tested on: MDM2; test: Western blot analysis in MOLM-13 cells; assay type: cell-based, human; conditions: 20 μM; 6, 12, 24 h
[8] = biological target: MDM2 (Homo sapiens, UniProt Q00987); assay type: binding; conditions: SAR summary, unsubstituted indole
Sequence of MDM2 (Homo sapiens, UniProt Q00987) (Q00987 1-125): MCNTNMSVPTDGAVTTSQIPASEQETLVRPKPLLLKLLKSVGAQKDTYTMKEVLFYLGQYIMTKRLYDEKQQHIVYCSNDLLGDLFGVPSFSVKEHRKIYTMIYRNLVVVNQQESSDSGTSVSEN

(+)-YH239-EE
activation of caspase 3 and 7 [1]: significant higher activation of caspase 3 and 7 after 24 h than (−)-YH239-EE and Nutlin-3
induction of p53 [2]: induction of p53 could be observed after 6 h
viable cells [3]: 13.7%
level of MDM4 [4]: no effect
response of patient samples with lower blast (<45%) counts [5]: no response
share of tested samples with increased induction of apoptosis ([5]; 8 primary patient samples): 2/3
toxic effect on PBMCs (viability) [6]: less cytotoxic than Nutlin-3
MDM2 levels [7]: MDM2 levels raised after 12 h

COc1ccc(C2=N[C@@H](c3ccc(Cl)cc3)[C@@H](c3ccc(Cl)cc3)N2C(=O)N2CCNC(=O)C2)c(OC(C)C)c1 [Nutlin-3, reference compound]
apoptotic effect in words ([3]; 20 μM, 72 h): high induction of apoptosis
toxic effect on PBMCs (viability) [6]: higher toxic effect on PBMCs than (+)-YH239-EE

CC(=O)N(Cc1ccccc1)C(C(=O)NCc1ccccc1)c1c[nH]c2ccccc12 (stereo not shown) [5b]
activity (binding to MDM2) in words [8]: inactive

CCOC(=O)c1[nH]c2cc(Cl)ccc2c1C(C(=O)NC(C)(C)C)N(C=O)Cc1ccc(Cl)cc1 (single isomer, unassigned; (-)) [(−)-YH239-EE]
viable cells [3]: 51.5%

CC(=O)N(CC(C)C)C(C(=O)NCc1ccccc1)c1c[nH]c2ccccc12 (stereo not shown) [5a]
activity (binding to MDM2) in words [8]: inactive
